Measurements pooled from the literature.
Protocols differ between the studies behind these lines.
Target: Serine/threonine-protein kinase tousled-like 2 (TLK2, Homo sapiens, UniProt Q86UE8)

SMILES | assay | setting | quantity | value
Cc1ccc(NC(=O)c2ccc(C)c(C(F)(F)F)c2)cc1C#Cc1nn(C2CCC(O)CC2)c2ncnc(N)c12 (centres unmarked) | cell-free assay | 10 µM | remaining signal | 93%
O=C(NC[C@@H]1[C@H]2CN(C(=O)OCc3cc(C(F)(F)F)cc(C(F)(F)F)c3)C[C@@H]12)c1ccc2[nH]nnc2c1 | cell-free assay, competition with immobilised ligand | 1 µM | remaining binding | 90%
CCCOc1ccc(OC)c(F)c1C(=O)c1ccc(C(=O)N[C@@H]2CNC[C@H]2NC(=O)c2ccc3[nH]ncc3c2)cc1 | enzyme activity, inhibitor | 10 µM | remaining activity | 90%
O=C1NC(c2ccccn2)Sc2ccccc21 (centres unmarked) | cell-free assay, competition with immobilised ligand | 1 µM | remaining binding | 96%
Cc1cc(NC(=O)c2cccc3cc(-c4cccc5[nH]nc(N)c45)ccc23)ccc1F | enzyme activity, inhibitor | 0.1 µM | activity vs control | 100%
CC(C)(C)c1nc2c(s1)c1nc(N)ncc1c1ccc(NS(=O)(=O)c3c(F)cccc3F)c(F)c12 | enzyme activity, inhibitor, radiometric | 1 µM | remaining activity | 109%
C[S+]([O-])c1ccc(-c2nc(-c3ccncc3)c(-c3ccc(F)cc3)[nH]2)cc1 (centres unmarked) | cell-free assay | 0.5 µM | remaining signal | 96.5%
CCCCNc1ncc2c(-c3ccc(F)cc3)nn(C[C@H]3CC[C@H](N)CC3)c2n1 | target engagement in cells, inhibitor, chemoproteomics | 20 mM | inhibition | -20.7%
COc1cc(Cl)c(C(=O)N[C@@H](CN[C@H]2CC[C@@H](N)CC2)Cc2ccc(C#N)cc2)cc1-c1ccc(CN[C@H](C)c2ccc(C)cc2)o1 | enzyme activity, inhibitor | 1 µM | remaining activity | 94%
c1ccc(CNc2nc(N3CCOc4ccccc43)nc3c2CCCC3)cc1 | target engagement in cells, inhibitor, chemoproteomics | 20 mM | inhibition | -6.8%
Cc1cnc(NC2CCOCC2)nc1-n1cnc(C(=O)NC(CN)c2cc(F)cc(Cl)c2)c1 (centres unmarked) | enzyme activity, inhibitor, radiometric | 1 µM | remaining activity | 100%
COc1cc2c(N3CCN(C(=O)Nc4ccc(OC(C)C)cc4)CC3)ncnc2cc1OCCCN1CCCCC1 | cell-free assay | 0.5 µM | remaining signal | 96.2%
C[C@H](c1ccc(F)cc1)N(Cc1cccc(C(=O)O)c1)C(=O)c1cnc2ccccc2c1 | cell-free assay, competition with immobilised ligand | 1 µM | remaining binding | 97%
O=C(Nc1cnn(-c2csc(C(=O)NC3COC3)c2)c1)Nc1c(F)cccc1Cl | enzyme activity, inhibitor | 5 µM | remaining activity | 109%
CCCOc1ccc([C@H]2[C@H](C(=O)O)[C@@H](c3ccc4c(c3)OCO4)CN2CC(=O)Nc2c(CC)cccc2CC)cc1 | cell-free assay, competition with immobilised ligand | 1 µM | remaining binding | 94%
CNC(=O)c1cc(Oc2ccc(NC(=O)Nc3ccc(Cl)c(C(F)(F)F)c3)cc2)ccn1 | enzyme activity, inhibitor | 10 µM | inhibition | -1%
C[C@@H](c1cccc(C#N)c1)n1cc(Cl)cc(C(N)=O)c1=N | cell-free assay, competition with immobilised ligand | 1 µM | remaining binding | 100%
Oc1cccc(-c2nc(N3CCOCC3)c3oc4ncccc4c3n2)c1 | cell-free assay | 0.5 µM | remaining signal | 102%
COc1ccc2cc(OCC3(C(=O)O)CN(C(=O)c4ccc(F)cc4)C3)ccc2c1 | cell-free assay, competition with immobilised ligand | 1 µM | remaining binding | 100%
O=C1Nc2ccc(Cl)cc2C1=Cc1cc(Cl)c(O)c(Cl)c1 | cell-free assay | 0.5 µM | remaining signal | 105%
